Measurements pooled from the literature.
Each line is one published result; the experiments were not run side by side.
Target: Cytoplasmic tyrosine-protein kinase BMX (BMX, Homo sapiens, UniProt P51813)
One construct used (P51813 1-675): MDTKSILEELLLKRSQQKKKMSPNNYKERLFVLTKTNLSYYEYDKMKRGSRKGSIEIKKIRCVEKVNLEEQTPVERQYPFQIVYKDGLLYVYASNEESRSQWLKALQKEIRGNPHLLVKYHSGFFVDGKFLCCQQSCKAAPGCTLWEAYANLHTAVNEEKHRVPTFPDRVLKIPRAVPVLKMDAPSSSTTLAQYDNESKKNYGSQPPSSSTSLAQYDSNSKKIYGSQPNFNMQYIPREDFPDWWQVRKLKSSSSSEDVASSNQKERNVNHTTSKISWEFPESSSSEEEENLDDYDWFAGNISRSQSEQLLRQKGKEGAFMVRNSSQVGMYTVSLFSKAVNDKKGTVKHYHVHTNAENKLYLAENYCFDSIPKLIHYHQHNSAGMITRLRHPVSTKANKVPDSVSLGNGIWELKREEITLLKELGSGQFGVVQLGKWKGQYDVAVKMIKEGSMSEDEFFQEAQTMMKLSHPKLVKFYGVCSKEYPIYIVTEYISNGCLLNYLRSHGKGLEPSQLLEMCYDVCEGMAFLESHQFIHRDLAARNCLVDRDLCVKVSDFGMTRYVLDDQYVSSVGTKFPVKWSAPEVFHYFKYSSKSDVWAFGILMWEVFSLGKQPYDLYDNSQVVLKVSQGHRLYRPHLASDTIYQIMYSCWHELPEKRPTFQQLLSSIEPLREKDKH

`Cc1ccc(Nc2nccc(N(C)c3ccc4c(C)n(C)nc4c3)n2)cc1S(N)(=O)=O` has an inhibition of 8% (enzyme activity; inhibitor; 0.3 µM).
`CN(C)C1CCN(CC#Cc2nn(C3CCCC3)c3nc(NCc4ccccc4)ncc23)C1` (stereo not drawn) has an inhibition of 11% (enzyme activity; inhibitor; FRET; 0.1 µM).
`O=C(NCc1ncc(C(F)(F)F)cc1Cl)c1ccc2c(c1)C1(CCS(=O)(=O)CC1)[C@H](C1CC1)N2S(=O)(=O)c1ccc(F)cc1` gave a remaining binding of 100% (cell-free assay; competition with immobilised ligand; 1 µM).
With `COc1cc2ncnc(Nc3ccc(Oc4ccccc4)cc3C)c2cc1OC` the inhibition was 35% (enzyme activity; inhibitor; 1 µM).
The remaining binding of `Cc1nc(N2CC[C@@H](O)C2)ncc1-c1cc(C(F)(F)F)cc2[nH]ncc12` is reported as 100% (cell-free assay; competition with immobilised ligand; 1 µM).
With `C[S+]([O-])c1ccc(-c2nc(-c3ccncc3)c(-c3ccc(F)cc3)[nH]2)cc1` (stereo not drawn) the remaining signal was 94.4% (cell-free assay; 0.5 µM).
With `CN(c1ccnc(CNc2nc(Nc3ccc4c(c3)CC(=O)N4)ncc2C(F)(F)F)n1)S(C)(=O)=O` the remaining binding was 80% (cell-free assay; competition with immobilised ligand; 1 µM).
For `Cn1c2c(c3ccc(Cl)c(Cl)c31)C(C#N)C1(CCCC1)NC2=O` (stereo not drawn), the ΔTm was 0 °C (thermal stability; DSF; 10 µM).
The remaining signal of `O=C1Nc2ccc(Cl)cc2C1=Cc1cc(Cl)c(O)c(Cl)c1` is reported as 94.8% (cell-free assay; 0.5 µM).
`Cn1cc(Cl)c2c(Oc3c(F)cc(Nc4cc(Cl)nc(N)n4)cc3F)ccnc21` has a remaining binding of 97% (cell-free assay; competition with immobilised ligand; 0.1 µM).
The inhibition of `CCN(CC)CCNC(=O)c1c(C)[nH]c(/C=C2\C(=O)Nc3ccc(F)cc32)c1C` is reported as -1% (enzyme activity; inhibitor; 0.3 µM).
For `FC(F)(F)c1ccc2c(c1)nc(-c1cccnc1)n2C1CC1`, the remaining binding was 100% (cell-free assay; competition with immobilised ligand; 1 µM).
`Cn1cncc1C1=CN(c2ncnc3[nH]cnc23)CCS1` has an inhibition of 13.9% (enzyme activity; inhibitor; radiometric; 50 nM).
`N#CCCc1ccc2c(c1)-c1[nH]c3ccc([N+](=O)[O-])cc3c1CC(=O)N2` has a remaining signal of 99.5% (cell-free assay; 0.5 µM).
`N#CC1c2c([nH]c3c(Cl)c(Cl)ccc23)C(=O)NC12CCCCC2` (racemic) gave a ΔTm of -0.1 °C (thermal stability; DSF; 10 µM).
For `CNc1cc2c(Nc3cccc(Br)c3)ncnc2cn1`, the remaining activity was 93.9% (enzyme activity; inhibitor; 0.5 µM).
`CC/C(=N\NC(=O)NCc1cccc(O)c1)c1ccc(O)c(C)c1O` has an inhibition of 3% (enzyme activity; inhibitor; 0.1 µM).
`C[C@@H](N)[C@H]1CC[C@H](C(=O)Nc2ccncc2)CC1` has a remaining activity of 91.2% (enzyme activity; inhibitor; 0.5 µM).
`CNc1cccc2cc(C(=O)Nc3ccc(C(=O)O)cc3)c(=O)[nH]c12` gave an inhibition of 9.1% (enzyme activity; inhibitor; 10 µM).
`O=C1NC(=O)c2cc(Nc3ccc(F)cc3)c(Nc3ccc(F)cc3)cc21` has a remaining signal of 95.3% (cell-free assay; 0.5 µM).
For `Cn1c2c(c3ccc(Cl)c(Cl)c31)C(C#N)C1(CCOCC1)NC2=O` (stereo not drawn), the ΔTm was -0.3 °C (thermal stability; DSF; 10 µM).
